According to ChEMBL document CHEMBL1123203, “Metal complexes of mitomycins” (1986):

Key:
P388 [1] = assay: (§1) Activity against P-388 murine leukemia cells expressed as average weight change at a dose of 3.2 mg/kg per inj.; type: functional, Mus musculus
P388 [2] = assay: Activity against P-388 murine leukemia cells expressed as median survival time (MST treated/MST control) at a dose of 0.2 mg/kg per inj.; type: functional, Mus musculus
Method in brief: (§2)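 P-388 leukemia in vivo: 10^6 ascites cells implanted ip into female CDF1 mice. Six mice per mitosane dose, 10 saline-injected controls, and a concurrent mitomycin C group of six mice per dose. Median survival time recorded; %T/C = MST treated/MST control × 100. 30-day survivors counted. Minimum effective dose set at %T/C 125.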

P388 [3] = assay: Activity against P-388 murine leukemia cells expressed as median survival time (MST treated/MST control) at a dose of 6.4 mg/kg per inj.; type: functional, Mus musculus; method in brief: as §2
P388 [4] = assay: (§3) Activity against P-388 murine leukemia cells expressed as average weight change at a dose of 6.4 mg/kg per inj.; type: functional, Mus musculus
P388 [5] = assay: Activity against P-388 murine leukemia cells expressed as median survival time (MST treated/MST control) at a dose of 0.8 mg/kg per inj.; type: functional, Mus musculus; method in brief: as §2
P388 [6] = assay: Activity against P-388 murine leukemia cells expressed as median survival time (MST treated/MST control) at a dose of 3.2 mg/kg per inj.; type: functional, Mus musculus; method in brief: as §2
P388 [7] = assay: Activity against P-388 murine leukemia cells expressed as average weight change at a dose of 0.8 mg/kg per inj.; type: functional, Mus musculus
P388 [8] = assay: Activity against P-388 murine leukemia cells expressed as average weight change at a dose of 0.2 mg/kg per inj.; type: functional, Mus musculus
P388 [9] = assay: Activity against P-388 murine leukemia cells at a dose of 3.2 mg/kg per inj.; type: functional, Mus musculus; method in brief: as §2
P388 [10] = assay: Activity against P-388 murine leukemia cells expressed as average weight change at a dose of 0.4 mg/kg per inj.; type: functional, Mus musculus
P388 [11] = assay: Activity against P-388 murine leukemia cells expressed as median survival time (MST treated/MST control) at a dose of 25.6 mg/kg per inj.; type: functional, Mus musculus; method in brief: as §2
P388 [12] = assay: Activity against P-388 murine leukemia cells expressed as median survival time (MST treated/MST control) at a dose of 12.8 mg/kg per inj.; type: functional, Mus musculus; method in brief: as §2
P388 [13] = assay: Activity against P-388 murine leukemia cells expressed as average weight change at a dose of 1.6 mg/kg per inj.; type: functional, Mus musculus
P388 [14] = assay: Activity against P-388 murine leukemia cells expressed as median survival time (MST treated/MST control) at a dose of 1.6 mg/kg per inj.; type: functional, Mus musculus; method in brief: as §2
P388 [15] = assay: (§4) Activity against P-388 murine leukemia cells expressed as average weight change at a dose of 25.6 mg/kg per inj.; type: functional, Mus musculus
P388 [16] = assay: Activity against P-388 murine leukemia cells expressed as median survival time (MST treated/MST control) at a dose of 0.4 mg/kg per inj.; type: functional, Mus musculus; method in brief: as §2
P388 [17] = assay: (§5) Activity against P-388 murine leukemia cells expressed as average weight change at a dose of 12.8 mg/kg per inj.; type: functional, Mus musculus
P388 [18] = assay: Activity against P-388 murine leukemia cells expressed as median survival time (MST treated/MST control) at a dose of 4.8 mg/kg per inj.; type: functional, Mus musculus; method in brief: as §2
P388 [19] = assay: Activity against P-388 murine leukemia cells at a dose of 4.8 mg/kg per inj.; type: functional, Mus musculus; method in brief: as §2
P388 [20] = assay: Activity against P-388 murine leukemia celLS at a dose of 3.2 mg/kg per inj.; type: functional, Mus musculus; method in brief: as §2
P388 [21] = assay: as §5; type: functional, organism-based; conditions: Mus musculus
Method in brief: (§6)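 P-388 leukemia in vivo: 10^6 ascites cells implanted ip in female CDF1 mice. Six mice per dose level; 10 saline-injected controls. A parallel group of six mice per dose received mitomycin C in the same experiment as a reference. Tested at Bristol-Myers.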

P388 [22] = assay: as §4; type: functional, organism-based; conditions: Mus musculus; method in brief: as §6
P388 [23] = assay: as §3; type: functional, organism-based; conditions: Mus musculus; method in brief: as §6
P388 [24] = assay: as §1; type: functional, organism-based; conditions: Mus musculus; method in brief: as §6

| Molecule | Activity (P388 [1]) [g] | MST (P388 [3]) | Activity (P388 [4]) [g] | MST (P388 [6]) | MST (P388 [11]) | MST (P388 [12]) | Activity (P388 [13]) [g] | MST (P388 [14]) | Activity (P388 [15]) [g] | Activity (P388 [17]) [g] | MST (P388 [12]; Mus musculus) | other results |
| --- | --- | --- | --- | --- | --- | --- | --- | --- | --- | --- | --- | --- |
| CO[C@@]12C(COC(N)=O)C3=C(C(=O)C(C)=C(NCCc4ccccn4)C3=O)N1CC1NC12 (stereo not given in full) | -0.9 | 213 | -1.1 | 163 | >375 | 256 | -0.4 | 163 | -2.7 | -1.8 |  | MST (P388 [2]): 125; MST (P388 [5]): 138; Activity (P388 [7]): -0.3 g; Activity (P388 [8]): -0.5 g; T/C (P388 [9]): 319%; Activity (P388 [10]): -0.6 g; MST (P388 [16]): 125 |
| CO[C@@]12C(COC(N)=O)C3=C(C(=O)C(C)=C(NCCN4CCNCC4)C3=O)N1CC1NC12 (stereo not given in full) |  | 113 | 2.1 |  | 138 | 125 |  |  | -0.6 | 1.2 |  | T/C (P388 [18]): 213% |
| COC1c2c(COC(N)=O)c3c(n2CC1N)C(=O)C(C)=C(N)C3=O.Cl (stereo not given) |  | 110 | 1.9 |  | 130 | 115 |  |  | 0.6 | 0.4 |  | T/C (P388 [19]): >165% |
| CO[C@@]12[C@H](COC(N)=O)C3=C(C(=O)C(C)=C(NCCc4ccccn4)C3=O)N1C[C@@H]1N[C@@H]12.Cl.Cl.[Zn+2] | 0.1 | 139 | -0.6 | 133 | 161 | 156 | 0.8 | 122 | -1.3 | -0.4 |  | T/C (P388 [20]): 194% |
| 3-[6-(1,1-copperdichloro-1H,2H,3H,4H-pyrido[1,2-c]pyrimidin-9-ium-2-yl)-8a-methoxy-5-methyl-4,7-dioxo-(8aR)-1,1a,2,4,7,8,8a,8b-octahydroazireno[3',2':3,4]pyrrolo[1,2-a]indol-8-yl]methyloxocarboxamide |  |  |  |  |  |  |  |  |  |  | 122 | av wt change (P388 [21]): 0.2 g; MST (P388 [11]; Mus musculus): 128; av wt change (P388 [22]): -1.4 g |
| 2-amino-9-(2-carbamoyloxomethyl)-1-methoxy-6-methyl-5,8-dioxo-2,3,5,8-tetrahydro-1H-pyrrolo[1,2-a]indol-7-yl(dichlorocopper)ammonium; Copper chloride |  |  |  |  |  |  |  |  |  |  | 100 | Activity (P388 [23]): 0.8 g; Activity (P388 [24]): 0.9 g; MST (P388 [3]; Mus musculus): 100; MST (P388 [6]; Mus musculus): 100; Activity (P388 [21]): 0.3 g; T/C (P388 [9]; Mus musculus): 100%; Activity (P388 [22]): -3.1 g |
| Platinium II Complex N7-[2-(2-Pyridyl)ethyl]mitomycin C |  |  |  |  |  |  |  |  |  |  | 110 | T/C (P388 [18]; Mus musculus): 230%; MST (P388 [11]; Mus musculus): 125; Activity (P388 [15]; Mus musculus): -0.2 g; Activity (P388 [17]; Mus musculus): 0.5 g |
| COC1c2c(COC(=N)[O-])c3c(n2CC1N)C(=O)C(C)=C(N)C3=O.Cl.[Zn+] (stereo not given) | 2 | 133 | 0.7 | 139 | 178 | 144 | 0.5 | 122 | -0.7 | 0.4 |  | T/C (P388 [9]): 194% |
| CO[C@@]12[C@H](COC(N)=O)C3=C(C(=O)C(C)=C(NCCN4CCNCC4)C3=O)N1C[C@@H]1N[C@@H]12.Cl.Cl.[Zn+2] |  |  |  |  | 100 | 90 |  |  | -0.6 | 1.2 |  | T/C (P388 [18]): 213% |
